Laboratory results from ChEMBL document CHEMBL1687924, “Antiviral activity of seed extract from Citrus bergamia towards human retroviruses” (Bioorg Med Chem, 2011).
In brackets after ≈: the same amount, converted by molar mass. Activity calls are given as the source filed them. The rule behind the calls is not given here.

Experiments:
[1] = Ratio of Lamivudine CC50 to compound CC50 for human MOLT3 cells; type: ADME, cell-based, MOLT-3
[2] = system: Human immunodeficiency virus 1; assay: Antiviral activity against HIV1 infected in human PBMC assessed as inhibition of gag gene expression after 5 days post infection by quantitative real time RT-PCR; type: functional, organism-based; details: Human immunodeficiency virus 1, 120 h
Summary of the method: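 Donor PBMC (HIV-, HBV-, HCV-seronegative) stimulated overnight with PHA 2 µg/ml, then infected 2 h with clarified H9/HIV-1IIIB supernatant (20 ng/ml p24), then cultured with IL2 20 U/ml. Compounds added 4 h pre-infection and re-added daily at half concentration; vehicle ≤0.5% methanol. Harvest day 5; gag mRNA by SYBR RQ-PCR vs GUSB (2^-ΔΔCt); three experiments in triplicate; IC50.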

[3] = system: Human immunodeficiency virus 1; assay: Antiviral activity against HIV1 infected in human PBMC assessed as inhibition of gag gene expression at 10 ug/ml after 5 days post infection by quantitative real time RT-PCR; type: functional, organism-based
Summary of the method: (§1)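 PBMC were stimulated overnight with 2 µg/ml PHA and infected for 2 h with clarified H9/HIV-1IIIB supernatant at 20 ng/ml p24. They were then cultured with IL-2 20 U/ml. Compound was added 4 h before infection and re-added daily at half concentration, with 0.5% methanol as vehicle control. At 5 days pi, gag mRNA was measured by SYBR Green RQ-PCR in triplicate, normalized to GUSB (2^-ΔΔCt).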

[4] = Ratio of nevirapine CC50 to compound CC50 for human MOLT3 cells; type: ADME, cell-based, MOLT-3
[5] = Ratio of zidovudine CC50 to compound CC50 for human MOLT3 cells; type: ADME, cell-based, MOLT-3
[6] = molecular target: Human immunodeficiency virus type 1 reverse transcriptase (Human immunodeficiency virus 1, UniProt Q72547); assay: Inhibition of HIV1 3B reverse transcriptase activity
Summary of the method: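 Commercial purified HIV-1 RT replaced the virion lysate in the same cell-free reverse transcription/20-cycle amplification assay. RTIC50 came from band densitometry over three independent experiments, with no compound pre-activation.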

[7] = system: Human T-cell leukemia virus type I; assay: Antiviral activity against Human T-cell leukemia/lymphoma virus type 1 infected in human PBMC assessed as inhibition of tax/rex gene expression after 3 weeks post infection by quantitative real time RT-PCR; type: functional, organism-based; details: Primate T-lymphotropic virus 1, 504 h
Summary of the method: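 PBMC infected with HTLV-1. Compounds were added at infection onset, then at half concentration on days 3, 7 and 10 pi; the vehicle was up to 0.5% methanol. Cells were harvested 3 weeks pi and debris removed on a density gradient. tax/rex mRNA was measured by SYBR RQ-PCR normalized to GUSB (2^-ΔΔCt). RQ-IC50 came from three experiments, each in triplicate.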

[8] = Inhibition of Human T-cell leukemia/lymphoma virus type 1 reverse transcriptase activity infected in human MT2 cells assessed as level of p19 antigen; type: cell-based, Human T-cell leukemia virus type I; details: Primate T-lymphotropic virus 1, MT2
[9] = Cytotoxicity against human MOLT3 cells after 24 hrs by MTS assay; type: cell-based, MOLT-3
Summary of the method: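 MOLT-3 cells (1 × 10^4) were exposed for 1 day in RPMI with 5% FBS to seven concentrations (1 ng/ml–1 mg/ml). MTS formazan formation was read at 490 nm after 1 h with reagent. Mean CC50 comes from three independent experiments.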

[10] = Cytotoxicity against PHA-stimutated human PBMC after 24 hrs by MTS assay; type: cell-based; details: PHA-stimulated PBMC
[11] = system: Human T-cell leukemia virus type I; assay: Antiviral activity against Human T-cell leukemia/lymphoma virus type 1 infected in human PBMC assessed as inhibition of tax/rex gene expression at 10 ug/ml after 3 weeks post infection by quantitative real time RT-PCR; type: functional, organism-based
Summary of the method: (§2)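 Compound was added to PBMC cultures at the onset of HTLV-1 infection and re-added at half concentration on days 3, 7 and 10 pi, with 0.5% methanol as vehicle control. Cells were harvested 3 weeks pi and debris removed on a density gradient. Tax/rex mRNA was quantified by SYBR Green RT-PCR (40 cycles, 95/60 °C) against GUSB using the comparative Ct method.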

[12] = system: Human T-cell leukemia virus type I; assay: Ratio of IC50 for nevirapine to compound IC50 for Human T-cell leukemia/lymphoma virus type 1 reverse transcriptase activity
[13] = system: Human immunodeficiency virus 1; assay: Antiviral activity against HIV1 infected in human PBMC assessed as inhibition of gag gene expression at 1 ug/ml after 5 days post infection by quantitative real time RT-PCR; type: functional, organism-based; summary of the method: as §1
[14] = system: Human T-cell leukemia virus type I; assay: Antiviral activity against Human T-cell leukemia/lymphoma virus type 1 infected in human PBMC assessed as inhibition of tax/rex gene expression at 5 ug/ml after 3 weeks post infection by quantitative real time RT-PCR; type: functional, organism-based; summary of the method: as §2
[15] = Ratio of CC50 for PHA-stimulated human PBMC to IC50 for HIV1 infected in human PBMC
[16] = system: Human immunodeficiency virus 1; assay: Antiviral activity against HIV1 infected in human PBMC assessed as inhibition of gag gene expression at 0.27 ug/ml after 5 days post infection by quantitative real time RT-PCR; type: functional; details: Human immunodeficiency virus 1, 120 h
[17] = system: Human T-cell leukemia virus type I; assay: Antiviral activity against Human T-cell leukemia/lymphoma virus type 1 infected in human PBMC assessed as inhibition of tax/rex gene expression at 0.27 ug/ml after 3 weeks post infection by quantitative real time RT-PCR; type: functional; details: Primate T-lymphotropic virus 1, 504 h
[18] = system: Human immunodeficiency virus 1; assay: Antiviral activity against HIV1 infected in human PBMC assessed as inhibition of gag gene expression at 0.23 ug/ml after 5 days post infection by conventional RT-PCR; details: Human immunodeficiency virus 1, 120 h
[19] = system: Human T-cell leukemia virus type I; assay: Antiviral activity against Human T-cell leukemia/lymphoma virus type 1 infected in human PBMC assessed as inhibition of tax/rex gene expression at 22.93 ug/ml after 3 weeks post infection by quantitative real time RT-PCR; type: functional; details: Primate T-lymphotropic virus 1, 504 h

SMILES | selectivity ratio [1] | IC50 [2] [µg/mL] | inhibition [3] | selectivity ratio [4] | selectivity ratio [5] | IC50 [6] [nM] | IC50 [7] [µg/mL] | IC50 [8] [µg/mL] | CC50 at 24 h [9] [µg/mL] | CC50 at 24 h [10] [µg/mL] | inhibition [11] | Ratio IC50 [12] | inhibition [13] | inhibition [14] | Ratio CC50/IC50 [15] | inhibition at 0.27 µg/mL [16] [%] | inhibition at 0.27 µg/mL [17] [%] | inhibition at 0.23 µg/mL [18] [%] | inhibition at 22.93 µg/mL [19] [%]
CC(=O)O[C@H]1CC(=O)OC(C)(C)[C@@H]2CC(=O)[C@]3(C)[C@H](CC[C@@]4(C)[C@@H](c5ccoc5)OC(=O)[C@H]5O[C@]543)[C@@]12C [NOMILIN] | 130 | 13 (≈ 25.3 µM) | Active | 40 | 230 | 6.65 | 3.98 (≈ 7.73 µM) | 0.0026 (≈ 0.00505 µM) | 756 (≈ 1470 µM) | 692 (≈ 1340 µM) | Active | – | – | – | – | – | – | – | –
CC1(C)O[C@H]2CC(=O)OC[C@]23[C@H]2CC[C@@]4(C)[C@H](c5ccoc5)OC(=O)[C@H]5O[C@]54[C@]2(C)C(=O)C[C@@H]13 [LIMONIN] | 33 | 0.92 (≈ 1.96 µM) | – | 10 | 62 | 8.99 | 1.07 (≈ 2.27 µM) | 0.00031 (≈ 0.000659 µM) | 202 (≈ 428 µM) | 452 (≈ 960 µM) | – | > 1000 | Active | Active | 450 | – | – | – | –
Cc1cn([C@H]2C[C@H](N=[N+]=[N-])[C@@H](CO)O2)c(=O)[nH]c1=O [ZIDOVUDINE] | – | – | – | – | – | – | 0.16 (≈ 0.599 µM) | – | 3.24 (≈ 12.1 µM) | 31.2 (≈ 117 µM) | – | – | – | – | – | 100 | 100 | – | –
Cc1ccnc2c1NC(=O)c1cccnc1N2C1CC1 [NEVIRAPINE] | – | – | – | – | – | – | – | > 0.266 | 20.1 (≈ 75.3 µM) | 40.9 (≈ 154 µM) | – | – | – | – | – | 100 | – | – | –
Nc1ccn([C@@H]2CS[C@H](CO)O2)c(=O)n1 [LAMIVUDINE] | – | 0.19 (≈ 0.829 µM) | – | – | – | – | 14.2 (≈ 62.1 µM) | – | 5.94 (≈ 25.9 µM) | 53 (≈ 231 µM) | – | – | – | – | – | – | – | 100 | 100
